Apaf-1 act = activators of human Apaf-1 apoptosome, primary screen, biochemical, DEVD-Rh110 fluorescence, uHTS; Apaf-1 apoptosome caspase-3 activation; hits give low values; activity change, negative = activation, % at 20 µM; 330,000 compounds, 0.31% hits; AID 489031, 2010;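 active means activity change at or below -40% at 20 µM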
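system = biochemical Apaf-1 apoptosome reconstitution | buffer or medium = 20 mM HEPES pH 7.5 with CHAPS, BSA | also added = dATP and cytochrome c as apoptosome triggers, (Z-DEVD)2-Rh110 substrate | incubation = 30 min compound preincubation and 50 min reaction, both room temperature | measured by = fluorescence, 540 nm emission, 480 nm excitation | read-out basis = Caspase-3 cleavage activity downstream of Apaf-1 activation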
Rh110 act interf = Rh110 fluorescence interference by putative Apaf-1 activators, confirmation, artefact control for Apaf-1 activator project, biochemical, 20 µM | shares compounds with Apaf-1 act | quenched caspase reaction, Ex480/Em540 | fluorescence interference (activity change), % at 20 µM, hits read low | 980 tested, under 10 active | AID 504616, 2011;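 active means mean activity change at or below -40% when tested at 20 µM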
Apaf-1 act conf2 = Apaf-1 activators, single-dose retest, confirmation, biochemical, fluorescence, DEVD-Rh110, 20 µM. 980 compounds, 5% hits. activity change, negative = activation, % at 20 µM. shares compounds with Apaf-1 act. reconstituted apoptosome caspase-3 activity; hits give low values;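 active means mean activity change at or below -40%, meaning activation of 40% or more, at 20 µM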
* marks the source's active call; other numbers are inactive results; x = no result shown. Only a sample is shown.

SMILES	Apaf-1 act	Rh110 act interf	Apaf-1 act conf2
Cc1ccc(NC(=O)CCC(=O)OCc2ccc(Br)cc2)cc1	-46.1*	-17.5	8.8
CC[C@]12c3[nH]c4ccc(Cl)cc4c3CCN1C(=O)[C@@H](CC(=O)NCC13CC4CC(CC(C4)C1)C3)C[C@@H]2C(=O)N1CCN(C(=O)c2ccco2)CC1	43.7	x	x
COC(CNC(=O)c1ccc2c3c(onc13)-c1ccccc1C2=O)OC	72.7	x	x
C#CCOCCOCCOCCNc1nc(N2CCN(C(=O)CCCCCCCCCCNC(=O)Cn3cc(CCCCCN)nn3)CC2)nc(N2CCN(C(=O)CCCCCCCCCCNC(=O)[C@H]([C@@H](C)CC)n3cc(CCCCCN)nn3)CC2)n1	74.3	x	x
COC(=O)C1=C(C)N(Cc2ccccc2)C(=NCC(C)C)N[C@H]1c1cccc(C(F)(F)F)c1	58.0	x	x
COc1ccc(S(=O)(=O)NCc2ccc3c(c2)cc(C)n3C)cc1	50.7	x	x
CCCCCCCNC(=O)C1(CC2CC(c3ccc(Cl)cc3)=NO2)CCNCC1 (centres undefined)	41.0	x	x
O/N=C/c1ccc2ccccc2n1	-50.0*	-1.9	1.3
O=C(CCS(=O)(=O)c1ccc(Br)cc1)Nc1cc(F)ccc1F	-129.1*	x	x
Cc1[nH]n(-c2ccccc2)c(=O)c1/C=N/NC(=O)c1ccc(O)cc1O	73.4	x	x
CC1=NN(c2ccc(C(=O)O)cc2)C(=O)/C1=C/c1ccc(-c2ccccc2F)o1	57.7	x	x
COc1cccc2c(=O)c3cccc(N)c3[nH]c12	69.9	x	x
CCCCn1c(NC(C)=O)c(C#N)c2nc3ccccc3nc21	84.5	x	x
O=C(COc1ccc2ccc(=O)oc2c1)Nc1ccc(N2CCCCC2)cc1	46.6	x	x
COC(=O)C(CCCCNC(=O)c1ccc([N+](=O)[O-])cc1)NC(=O)c1ccc([N+](=O)[O-])cc1 (centres undefined)	-48.0*	8.1	12.7
COc1cc(OC)cc(C(=O)NCC(=O)OCC(=O)c2ccc3c(c2)-c2ccccc2C3)c1	-64.9*	-7.5	17.7
COc1cc(S(=O)(=O)Nc2ccccc2)ccc1NC=O	-48.9*	-2.5	11.0
CCCCCC(=O)Nc1ccc(N2CCN(S(C)(=O)=O)CC2)cc1	-522.9*	6.2	12.2
COc1cc(/C=C/C(=O)OCC(=O)Nc2ccc(C)cc2[N+](=O)[O-])ccc1O	-93.7*	-2.0	-37.1
Cc1ccc(C(C[N+](=O)[O-])c2c(C)[nH]n(-c3ccccc3)c2=O)cc1 (centres undefined)	93.4	x	x
Cn1c(SCC(=O)n2c3c(c4ccccc42)CCCC3)nnc1-c1ccccc1	43.2	x	x
COc1ccc(C(CNC(=O)c2cccc(S(=O)(=O)N(C)c3ccccc3)c2)N2CCCC2)cc1 (centres undefined)	43.5	x	x
COC(=O)C1=C(C)N(Cc2ccccc2)C(=NCc2ccc(OC)cc2)N[C@H]1c1cccc(F)c1	55.6	x	x
CC(C)=CCC1=C(OCC(=O)O)C(=O)c2ccccc2C1=O	95.3	x	x
COc1ccc(/C=C2/C(=O)N(c3c(F)c(F)c(F)c(F)c3F)N=C2C)cc1	53.8	x	x
SMILES	Apaf-1 act	Rh110 act interf	Apaf-1 act conf2
CC(C)(C)NC(=O)NC(=O)COC(=O)c1nc(-c2ccccc2)n(-c2cccc(C(F)(F)F)c2)n1	-47.1*	17.1	13.4
O=C(CCN1CCN(C(c2ccccc2)c2ccccc2)CC1)N/N=C/c1ccc(O)cc1O	-235.8*	8.2	13.7
CCOC(=O)C1CCCN(C(=O)c2cc(S(=O)(=O)N3CCCCCC3)ccc2OC)C1 (centres undefined)	49.1	x	x
CN(CCO)c1nc(N)c2c(N)nc3c(c2c1C#N)CC(=O)N3Cc1cccs1	77.1	x	x
COc1cc(NC(C)CCCN)c2ncccc2c1Oc1ccccc1 (centres undefined)	70.0	x	x
Cc1cc(SCC2=NNC(=O)C2)c(Cl)cc1Cl	47.1	x	x
COCCNC(=O)c1onc(CSc2ccccc2)c1C(=O)O	-44.0*	-6.7	9.7
CCCCc1nn2c(N)c(/C=C3\C=Nc4ccccc43)c(=O)nc2s1	-458.8*	18.6	30.2
O=C(Nc1ccccc1)N1CCC(C(=O)N2CCN(S(=O)(=O)c3cccc(F)c3)CC2)CC1	-50.5*	9.4	9.0
CCC(=O)N(C1=C(NC)C(=O)c2ccccc2C1=O)C(C)C	68.6	x	x
COc1ccc(/C=C2/C(=O)N(c3ccccc3)N=C2C)cc1OC	95.5	x	x
CC(C)N(Cc1cc2ccccc2[nH]c1=O)C(=O)C1CCCCC1	57.3	x	x
O=C(CSc1ncnc2ccccc12)Nc1cccc(S(=O)(=O)N2CCCC2)c1	-42.9*	2.1	0.6
CC(C)CC(=O)N[C@H](C(=O)N[C@H](C(=O)N[C@@H](CC(C)C)[C@@H](O)CC(=O)N[C@@H](C)C(=O)N[C@@H](CC(C)C)[C@@H](O)CC(=O)O)C(C)C)C(C)C	-239.3*	-233.5*	11.0
CCSc1ncc(Cl)c(C(=O)Nc2ccc(S(=O)(=O)Nc3ncccn3)cc2)n1	-75.9*	-0.4	5.5
CC(C)C(C(=O)O)N1C(=O)/C(=C/C=C/c2ccco2)SC1=S (centres undefined)	45.7	x	x
Cc1c2ccccc2nc2c(F)c(NCCO)c(F)c(F)c12	53.8	x	x
CS(=O)(=O)N(CC(=O)Nc1c(F)cccc1F)Cc1ccccc1	-58.8*	6.5	14.0
COc1cc(NC(=O)CN2C(=O)NC3(CCOc4ccccc43)C2=O)cc(OC)c1 (centres undefined)	58.5	x	x
CC(=O)[C@@H]1[C@@H]2C(=O)N(Cc3ccccc3)C(=O)[C@@H]2C2c3ccccc3C=CN21 (some centres undefined)	67.4	x	x
CC(=O)OCCCNc1cc(SCc2ccco2)c2nonc2c1[N+](=O)[O-]	73.8	x	x
C=C[C@H]1CN2CC[C@H]1C[C@@H]2[C@@H](O)c1ccnc2ccc(OC)cc12	-3.0	x	x
CC(=O)c1cccc(NC(=S)Nc2cccc3ccccc23)c1	81.4	x	x
CCCCn1c2ccccc2c2nnc(SCC(=O)NC3=NN=C(c4ccccc4)CS3)nc21	-68.9*	x	x
CCC(OCC(O)CN1CCCCC1)c1ccccc1 (centres undefined)	-516.0*	0.0	11.8
SMILES	Apaf-1 act	Rh110 act interf	Apaf-1 act conf2
C=CCC[C@@H](Cc1ccc(F)cc1)C(=O)OC[C@H]1CCCN1C(=O)[C@@H](CC=C)CC(=O)N[C@H](CO)Cc1ccccc1	40.1	x	x
CCN(CC)c1ccc(S(=O)(=O)N2CCCCC2)cc1NC(=O)C1CSC2(C)CCC(=O)N12 (centres undefined)	51.0	x	x
CCCCC(CC)CN1C(=O)/C(=C/c2ccncc2)SC1=S (centres undefined)	41.9	x	x
c1ccc2c(C[C@@H]3CNCCN3CC3CCCCC3)cccc2c1	43.7	x	x
COc1ccc(C(CNC(=O)COc2c(C)cc(C)cc2C)N2CCOCC2)cc1 (centres undefined)	66.5	x	x
CCOc1ccc(OCC(=O)OCn2c(SC)nnc(C)c2=O)cc1	-75.9*	-1.8	3.0
